TMEM16A inh: TMEM16A chloride channel inhibitors, primary screen, cell-based, HTS; Anoctamin-1 (Mus musculus), Q8BHY3; HEK293 TMEM16A/YFP iodide influx fluorescence, ionomycin; normalized B-score (activity score, 25-100; higher = stronger inhibition) at 10 µM; 1.2% of 310,000 active;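 active means ratio plate-corrected score three or more library SD toward inhibition, starting fluorescence score within five deviations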;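 further: score derived from kinetic fluorescence span divided by baseline fluorescence per well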
IMP-1 inh: IMP-1 metallo-beta-lactamase inhibitors, primary screen, biochemical, epi-absorbance readout, Pseudomonas aeruginosa enzyme; purified IMP-1, nitrocefin hydrolysis, epi-absorbance fluorescence; AID 1556, 2009; inhibition, % at 5.6 µM; 0.45% of 290,000 active;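 active means inhibition above the mean plus 3 SD of all compounds in the same screening run, cut at about 4.5% in these data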;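 further: 0% = IMP-1 with DMSO and 100% = DMSO wells lacking enzyme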
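System: Purified recombinant IMP-1 metallo-beta-lactamase enzyme | Measured by: Fluorescence quenching readout, ex 480/em 530 nm | Replication: Singlicate | Incubation: 15 min preincubation plus 25 min reaction at 25 °C | Evaluation: Percent inhibition from optical density relative to buffer-blank wells | Benchmarks: DMSO with and without IMP-1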
VIM-2 inhibitor: VIM-2 metallo-beta-lactamase inhibitors, primary screen, biochemical, epi-absorbance readout, Pseudomonas aeruginosa enzyme; inhibition, % at 5.6 µM; purified VIM-2, nitrocefin hydrolysis, epi-absorbance fluorescence; AID 1527, 2009; 0.89% of 290,000 active;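 active means inhibition above the mean of all tested compounds plus 3 SD, cutoff set per screening run, cut at about 7.5% in these data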;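 further: red hydrolysis product quenches plate fluorescence so inhibitors raise well fluorescence; 0% = enzyme with DMSO and 100% = DMSO without enzyme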
ANO1 activ: TMEM16A chloride channel activators or potentiators, primary screen, cell-based, HTS; Anoctamin-1 (Mus musculus), Q8BHY3; HEK293 TMEM16A/YFP-H148Q/I152L, iodide quench fluorescence; active compounds read low; B-score at 10 µM; 0.3% of 340,000 active; AID 623877, 2012;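 active means fluorescence-ratio B-score plate-corrected deviation score at least 3 library SD below zero, with starting fluorescence score within 5 deviations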;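 further: channel opened by trigger with iodide after compound preincubation; score built on the fluorescence ratio of max minus min over baseline; more negative score means more quench and so TMEM16A activation or potentiation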
CHT PAM: CHT positive allosteric modulators, primary screen, cell-based, membrane potential dye, choline EC20; High affinity choline transporter 1 (Homo sapiens), Q9GZV3; CHT-expressing cells; active compounds read high; LV-AA mutant CHT in HEK293 cells; B-score at 10 µM; 0.49% of 310,000 active; AID 488977, 2010;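 active means initial fluorescence not abnormally high and integrated response B-score, plate-corrected, over 3 SD above library mean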
CHT inh: inhibitors of human choline transporter CHT; High affinity choline transporter 1 (Homo sapiens), Q9GZV3; CHT-expressing cells, membrane potential dye, choline response; active compounds read low; B-score at 10 µM; 0.86% of 310,000 active;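 active means B-score over 3 SD under the library average, and starting fluorescence ratio not unusually high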;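 further: choline stimulus applied at its EC90 after an EC20 pre-addition; B-score computed on integrated fluorescence ratio after choline addition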
CHT inh conf: CHT inhibitors, confirmation, cell-based, membrane potential dye, duplicate; shares compounds with CHT inh; CHT activity remaining % of control (active compounds read low), % at 10 µM; CHT-expressing cells, choline membrane potential dye; LV-to-AA substituted CHT, HEK293 cells; 70% of 2,400 active;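 active means choline transporter activity left, mean of duplicates at 10 µM, below buffer-only control mean minus 3 SD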;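 further: depolarization triggered by choline at its EC90 following an EC20 pre-addition; 0% = hemicholinium-3 full block and 100% = buffer-only control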
HEK293 MPD ctr: membrane potential effects in parental HEK293, counter-screen for CHT inhibitor project, cell-based, membrane potential dye; AID 493222, 2011; choline response; active = decrease or increase beyond buffer ±3SD; membrane potential ratio readout (active if shifted either direction beyond buffer ±3SD; no single direction) at 10 µM; 4% of 2,400 active; shares compounds with CHT inh;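 further: parental cells lack the transporter so any hit is non-specific; ratio is peak minus trough fluorescence over baseline after EC90 choline challenge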
The depositor's hits bear a star; i = inactive; x = no result given. A selection: hits, their analogues and other compounds. The true share with any hit is near 3.4%.

SMILES | TMEM16A inh | IMP-1 inh | VIM-2 inhibitor | ANO1 activ | CHT PAM | CHT inh | CHT inh conf | HEK293 MPD ctr
O=C(c1ccco1)N1CCC(c2nc3c(nnn3Cc3ccc(F)cc3)c(=O)[nH]2)CC1 | i | -2 | -2 | i | i | i | x | x
Cc1ccc(C)c(S(=O)(=O)N2CCC(c3nc4c(nnn4Cc4ccc(F)cc4)c(=O)[nH]3)CC2)c1 | i | -1 | -1 | i | i | i | x | x
COc1cc(Br)ccc1NC(=O)c1ccccc1-c1ccccc1C(=O)O | i | x | x | i | i | -5.4* | i | i
Cc1cccc(C)c1NC(=O)CSc1nc(C2CC2)nc2ccccc12 | i | -2 | 0 | i | i | i | x | x
Cc1ccccc1C(=O)NNC(=S)NC(=O)c1ccc(Cl)cc1Cl | 100* | -3 | -4 | i | i | -9.3* | 45%* | i
O=C(O)c1ccc(NC(=O)c2ccco2)c(NC(=O)c2ccco2)c1 | i | -2 | -1 | i | i | i | x | x
CCC(Oc1ccc(C)cc1)C(=O)Nc1ccc(S(=O)(=O)Nc2nccs2)cc1 (stereo unspecified) | i | -2 | -1 | i | i | -6.5* | 40%* | i
O=C(C[n+]1cc(Br)cc2ccccc21)c1ccc(Cl)cc1 | i | 0 | -2 | i | i | -6.9* | 32%* | i

Source: PubChem (several laboratories)
